Assay results as given in ChEMBL document CHEMBL4190388, “Discovery and Optimization of Indolyl-Containing 4-Hydroxy-2-Pyridone Type II DNA Topoisomerase Inhibitors Active against Multidrug Resistant Gram-negative Bacteria” (J Med Chem, 2018).
In brackets after ≈: the same amount, converted by molar mass.

Key:
Escherichia coli [1] = experiment: Antibacterial activity against fluoroquinolone resistant Escherichia coli SKM18 by CLSI M100-S17 protocol based method; assay type: functional
Escherichia coli [2] = experiment: Antibacterial activity against wild type Escherichia coli ATCC 25922 by CLSI M100-S17 protocol based method; assay type: functional
Escherichia coli [3] = experiment: Antibacterial activity against quinolone resistance Escherichia coli isolate ELZ4251 harboring gyrA/parC mutant by CLSI M100-S17 protocol based method; assay type: functional
Acinetobacter baumannii [4] = experiment: Antibacterial activity against wild type Acinetobacter baumannii ATCC BAA-747 by CLSI M100-S17 protocol based method; assay type: functional
Acinetobacter baumannii [5] = experiment: Antibacterial activity against fluoroquinolone resistant Acinetobacter baumannii isolate MMX2240 by CLSI M100-S17 protocol based method; assay type: functional
Klebsiella pneumoniae = experiment: Antibacterial activity against wild type Klebsiella pneumoniae ATCC 35657 by CLSI M100-S17 protocol based method; assay type: functional
Escherichia coli [6] = experiment: Antibacterial activity against wild type Escherichia coli ATCC 25922 in presence of HSA by CLSI M100-S17 protocol based method; assay type: functional
Escherichia coli [7] = experiment: Selectivity ratio of MIC for wild type Escherichia coli ATCC 25922 in presence of HSA to MIC for wild type Escherichia coli ATCC 25922; assay type: functional
Mus musculus [8] = experiment: Terminal half life in CD1 mouse plasma at 10 mg/kg, iv by LC-MS/MS analysis; assay type: ADME, organism-based; details: in vivo
Mus musculus [9] = experiment: AUC (0 to 24 hrs) in CD1 mouse plasma at 10 mg/kg, iv by LC-MS/MS analysis; assay type: ADME, organism-based; set-up: time < 24 hr, dose 10 mg/kg, route intravenous; details: in vivo
Procedure, shortened: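 CD-1 mice given a single 10 mg/kg iv dose (n = 3), in either 10% DMSO plus 1% Tween 80 in pH 8.0 phosphate buffer or 20% (2-hydroxypropyl)-β-cyclodextrin in pH 4.0 citrate buffer; plasma exposure measured.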

Mus musculus [10] = experiment: Volume of distribution at steady state in CD1 mouse plasma at 10 mg/kg, iv by LC-MS/MS analysis; assay type: ADME, organism-based; details: in vivo
[11] = Oral bioavailability in CD1 mouse plasma by LC-MS/MS analysis; assay type: ADME, organism-based
[12] = Fraction unbound in mouse plasma at 1 uM by equilibrium dialysis method; assay type: ADME, cell-free
Escherichia coli [13] = experiment: Antibacterial activity against Escherichia coli infected in cyclophosphamide treated neutropenic CD1 mouse septicemia model assessed as mouse survival at 20 mg/kg, iv dosed at 1 hr post infection followed by redosing at 5 hrs post infection measured at 96 hrs post infection relative to control; assay type: functional
Procedure, shortened: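 Female CD-1 mice were made neutropenic with cyclophosphamide ip, 150 mg/kg on day −4 and 100 mg/kg on day −1. […] Compound was given iv in 3% DMSO/saline at 1 and 5 h postinfection, n = 6 per group. Percent survival was scored at 96 h postinfection.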

Escherichia coli [14] = experiment: Antibacterial activity against quinolone resistant Escherichia coli by broth microdilution method; assay type: functional; details: Escherichia coli; for MIC: read-out: MIC
Procedure, shortened: (§1)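 MICs were determined by CLSI broth methods, except that organisms were grown in brain–heart–infusion medium. The panel comprised wild-type and resistant E. coli and A. baumannii strains, including 12 strains whose details are given by reference.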

Escherichia coli [15] = experiment: Antibacterial activity against wild type Escherichia coli by broth microdilution method; assay type: functional; procedure, shortened: as §1
Escherichia coli [16] = experiment: Antibacterial activity against beta-lactam resistant Escherichia coli by broth microdilution method; assay type: functional; details: Escherichia coli; for MIC: read-out: MIC; procedure, shortened: as §1
Escherichia coli [17] = experiment: Antibacterial activity against aminoglycoside resistant Escherichia coli by broth microdilution method; assay type: functional; details: Escherichia coli; for MIC: read-out: MIC; procedure, shortened: as §1
Escherichia coli [18] = experiment: Antibacterial activity against multidrug resistant Escherichia coli by broth microdilution method; assay type: functional; details: Escherichia coli; for MIC: read-out: MIC; procedure, shortened: as §1
Acinetobacter baumannii [19] = experiment: Antibacterial activity against wild type Acinetobacter baumannii by broth microdilution method; assay type: functional; procedure, shortened: as §1
Acinetobacter baumannii [20] = experiment: Antibacterial activity against aminoglycoside resistant Acinetobacter baumannii by broth microdilution method; assay type: functional; details: Acinetobacter baumannii; procedure, shortened: as §1
Acinetobacter baumannii [21] = experiment: Antibacterial activity against quinolone resistant Acinetobacter baumannii by broth microdilution method; assay type: functional; details: Acinetobacter baumannii; procedure, shortened: as §1
Acinetobacter baumannii [22] = experiment: Antibacterial activity against beta-lactam resistant Acinetobacter baumannii by broth microdilution method; assay type: functional; details: Acinetobacter baumannii; procedure, shortened: as §1
Acinetobacter baumannii [23] = experiment: Antibacterial activity against carbapenem resistant Acinetobacter baumannii by broth microdilution method; assay type: functional; details: Acinetobacter baumannii; procedure, shortened: as §1
Acinetobacter baumannii [24] = experiment: Antibacterial activity against multidrug resistant Acinetobacter baumannii by broth microdilution method; assay type: functional; details: Acinetobacter baumannii; procedure, shortened: as §1

Structure (SMILES) | MIC (Escherichia coli [1]) | MIC (Escherichia coli [2]) | MIC (Escherichia coli [3]) | MIC (Acinetobacter baumannii [4]) | MIC (Acinetobacter baumannii [5]) | MIC (Klebsiella pneumoniae) | MIC (Escherichia coli [6]) | Ratio (Escherichia coli [7]) | beta t1/2 (Mus musculus [8]) | AUC (Mus musculus [9]) | Vdss (Mus musculus [10]) | Fu [12] | MIC50 (Escherichia coli [14]) | MIC90 (Escherichia coli [14]) | MIC (Escherichia coli [14]) | MIC50 (Escherichia coli [15]) | MIC90 (Escherichia coli [15]) | MIC50 (Escherichia coli [16]) | MIC90 (Escherichia coli [16]) | MIC (Escherichia coli [16]) | further results
Cn1c(CNC2(C)CCC2)cc2cc3c(cc21)OCCc1c-3[nH]c(=O)c(C(=O)O)c1O | 0.5 µg/mL (≈ 1.18 µM) | 1 µg/mL (≈ 2.36 µM) | 0.78 µg/mL (≈ 1.84 µM) | 0.5 µg/mL (≈ 1.18 µM) | 0.5 µg/mL (≈ 1.18 µM) | 1 µg/mL (≈ 2.36 µM) | 3.9 µg/mL | 2 - 4 | 3.3 h | 4420 ng·h/mL | 13 L/kg | 0.15 | 0.5 µg/mL (≈ 1.18 µM) | 1 µg/mL (≈ 2.36 µM) | 0.12 to 1 µg/mL (≈ 0.283 to 2.36 µM) | 0.5 µg/mL (≈ 1.18 µM) | 1 µg/mL (≈ 2.36 µM) | 0.5 µg/mL (≈ 1.18 µM) | 1 µg/mL (≈ 2.36 µM) | 0.12 to 1 µg/mL (≈ 0.283 to 2.36 µM) | bioavailability [11]: 50%; survival at 20 mg/kg (Escherichia coli [13]): 67%; MIC50 (Escherichia coli [17]): 0.5 µg/mL (≈ 1.18 µM); MIC90 (Escherichia coli [17]): 1 µg/mL (≈ 2.36 µM); MIC (Escherichia coli [17]): 0.12 to 1 µg/mL (≈ 0.283 to 2.36 µM); MIC50 (Escherichia coli [18]): 0.5 µg/mL (≈ 1.18 µM); MIC90 (Escherichia coli [18]): 1 µg/mL (≈ 2.36 µM); MIC (Escherichia coli [18]): 0.12 to 1 µg/mL (≈ 0.283 to 2.36 µM); MIC50 (Acinetobacter baumannii [19]): 1 µg/mL (≈ 2.36 µM); MIC90 (Acinetobacter baumannii [19]): 8 µg/mL (≈ 18.9 µM); MIC50 (Acinetobacter baumannii [20]): 1 µg/mL (≈ 2.36 µM); MIC90 (Acinetobacter baumannii [20]): 8 µg/mL (≈ 18.9 µM); MIC50 (Acinetobacter baumannii [21]): 1 µg/mL (≈ 2.36 µM); MIC90 (Acinetobacter baumannii [21]): 8 µg/mL (≈ 18.9 µM); MIC50 (Acinetobacter baumannii [22]): 1 µg/mL (≈ 2.36 µM); MIC90 (Acinetobacter baumannii [22]): 8 µg/mL (≈ 18.9 µM); MIC50 (Acinetobacter baumannii [23]): 1 µg/mL (≈ 2.36 µM); MIC90 (Acinetobacter baumannii [23]): 8 µg/mL (≈ 18.9 µM); MIC50 (Acinetobacter baumannii [24]): 1 µg/mL (≈ 2.36 µM); MIC90 (Acinetobacter baumannii [24]): 8 µg/mL (≈ 18.9 µM)
CN(C)Cc1cc2cc3c(cc2n1C)OCCc1c-3[nH]c(=O)c(C(=O)O)c1O | 1 µg/mL (≈ 2.61 µM) | 1 µg/mL (≈ 2.61 µM) | 1.6 µg/mL (≈ 4.17 µM) | 2 µg/mL (≈ 5.22 µM) | 3.9 µg/mL (≈ 10.2 µM) | 1 µg/mL (≈ 2.61 µM) | 2 µg/mL | 2 - 4 | 3.1 h | 2930 ng·h/mL | 7.6 L/kg | 0.21 | 0.5 µg/mL (≈ 1.3 µM) | 2 µg/mL (≈ 5.22 µM) | 0.25 to 8 µg/mL (≈ 0.652 to 20.9 µM) | 0.5 µg/mL (≈ 1.3 µM) | 2 µg/mL (≈ 5.22 µM) | 0.5 µg/mL (≈ 1.3 µM) | 2 µg/mL (≈ 5.22 µM) | 0.25 to 8 µg/mL (≈ 0.652 to 20.9 µM) | MIC50 (Escherichia coli [17]): 0.5 µg/mL (≈ 1.3 µM); MIC90 (Escherichia coli [17]): 2 µg/mL (≈ 5.22 µM); MIC (Escherichia coli [17]): 0.25 to 8 µg/mL (≈ 0.652 to 20.9 µM); MIC50 (Escherichia coli [18]): 0.5 µg/mL (≈ 1.3 µM); MIC90 (Escherichia coli [18]): 2 µg/mL (≈ 5.22 µM); MIC (Escherichia coli [18]): 0.25 to 8 µg/mL (≈ 0.652 to 20.9 µM); MIC (Acinetobacter baumannii [19]): 0.25 to 16 µg/mL (≈ 0.652 to 41.7 µM); MIC50 (Acinetobacter baumannii [19]): 2 µg/mL (≈ 5.22 µM); MIC90 (Acinetobacter baumannii [19]): 16 µg/mL (≈ 41.7 µM); MIC50 (Acinetobacter baumannii [20]): 2 µg/mL (≈ 5.22 µM); MIC90 (Acinetobacter baumannii [20]): 16 µg/mL (≈ 41.7 µM); MIC50 (Acinetobacter baumannii [21]): 2 µg/mL (≈ 5.22 µM); MIC90 (Acinetobacter baumannii [21]): 16 µg/mL (≈ 41.7 µM); MIC50 (Acinetobacter baumannii [22]): 2 µg/mL (≈ 5.22 µM); MIC90 (Acinetobacter baumannii [22]): 16 µg/mL (≈ 41.7 µM); MIC50 (Acinetobacter baumannii [23]): 2 µg/mL (≈ 5.22 µM); MIC90 (Acinetobacter baumannii [23]): 16 µg/mL (≈ 41.7 µM); MIC50 (Acinetobacter baumannii [24]): 2 µg/mL (≈ 5.22 µM); MIC90 (Acinetobacter baumannii [24]): 16 µg/mL (≈ 41.7 µM)
